Measured values as given in paper PMC5538437 (Genes & Development, 2017).

Tests used:
[1] = system: R-Luc-6xMS2-A95-MALAT1 reporter; test: Tethering assay, R-Luc-6xMS2-A95-MALAT1 reporter, HEK293T cells; assay type: cell-based, human; conditions: MS2-HA-GYF2, HEK293T cells
Outline: (§1)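 HEK293T cells transfected with 0.25 µg F-Luc-GFP control plasmid, 0.5 µg R-Luc-6xMS2-A95-MALAT1 reporter (or R-Luc-A95-MALAT1, lacking MS2 sites), 0.25 µg GFP-MBP, and 0.3 µg MS2-HA or 1 µg MS2-HA-GYF2 (wild type or canonical mutant) plasmid. Dual luciferase read 2 d post-transfection. R-Luc normalized to F-Luc, set to 100% for MS2-HA. Mean ± SD of three independent experiments.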

[2] = system: R-Luc-ARE-A90-MALAT1 reporter; assay type: cell-based, human; conditions: λN-HA-TTPΔNIM with GFP-GYF2 and/or λN-HA-4EHP, GYF1/2-null HEK293T cells
Outline: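 Wild-type and GYF1/2-null HEK293T cells received 1 µg R-Luc-ARE-A90-MALAT1 reporter and 0.25 µg F-Luc-GFP control. Where indicated, they also received 50 ng λN-HA-TTPΔNIM, 0.2 µg GFP-MBP, 1 µg GFP-GYF2 (wild type or C*) and 0.5 µg λN-HA-4EHP. Dual luciferase was measured 2 d post-transfection. R-Luc/F-Luc was set to 100% without TTP for each cell line.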

[3] = target: T1, 4EHP–4E-BP1 complex (Homo sapiens, UniProt O60573); test: Competition assay, preassembled 4EHP–4E-BP1 complex; assay type: biochemical; conditions: competition assay with equimolar GYF2 fragment
T1 sequence (O60573 52-234): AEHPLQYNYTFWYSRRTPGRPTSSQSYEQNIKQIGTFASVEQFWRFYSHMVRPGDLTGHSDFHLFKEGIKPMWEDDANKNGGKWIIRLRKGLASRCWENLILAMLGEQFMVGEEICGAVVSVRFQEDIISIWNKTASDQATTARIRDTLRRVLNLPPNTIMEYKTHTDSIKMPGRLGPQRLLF

[4] = system: R-Luc-5BoxB-A95-MALAT1 reporter; assay type: cell-based, human; conditions: λN-HA-4EHP with GFP-MBP or GFP-GYF2, GYF1/2-null HEK293T cells
Outline: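 GYF1/2-null and control HEK293T cells were seeded at 0.6 × 10^6 cells per well and lipofected. Each well received 0.25 µg F-Luc-GFP control, 0.5 µg R-Luc-5BoxB-A95-MALAT1 reporter, and 0.3 µg λN-HA or 0.7 µg λN-HA-4EHP. Cells also got 0.25 µg GFP-MBP, 1.8 µg GFP-GYF2 wild type or 1.2 µg C* mutant. Luciferases were read after 2 d. R-Luc/F-Luc was set to 100% for λN-HA. Mean ± SD, three independent experiments.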

[5] = system: R-Luc-A95-MALAT1 reporter; test: Tethering assay, reporter lacking the MS2-binding sites; assay type: cell-based, human; conditions: MS2-HA-GYF2, HEK293T cells
Outline: as §1

[6] = target: T2, 4EHP–GYF2 (35–105) complex (Homo sapiens, UniProt O60573+Q6Y7W6); test: ITC, m7GpppG cap analog vs 4EHP–GYF2 complex; assay type: binding; conditions: 20 mM HEPES pH 7.5, 200 mM NaCl
T2 sequence (O60573 52-234): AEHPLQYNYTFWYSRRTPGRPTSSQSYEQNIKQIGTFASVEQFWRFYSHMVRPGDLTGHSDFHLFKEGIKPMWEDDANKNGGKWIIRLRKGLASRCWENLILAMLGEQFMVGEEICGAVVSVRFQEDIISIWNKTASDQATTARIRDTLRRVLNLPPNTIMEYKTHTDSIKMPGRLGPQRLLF
T2 sequence (Q6Y7W6 35-105 partner limits assumed): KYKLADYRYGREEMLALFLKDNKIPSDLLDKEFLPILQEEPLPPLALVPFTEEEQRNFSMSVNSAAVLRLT

[7] = target: T3, 4EHP RE-LL–4E-BP1 complex (Homo sapiens, UniProt O60573, E149L/R103L); test: Competition assay, preassembled 4EHP RE-LL–4E-BP1 complex; assay type: biochemical; conditions: after 60 min of incubation with equimolar GYF2 fragment
T3 sequence (O60573 52-234 R103L/E149L): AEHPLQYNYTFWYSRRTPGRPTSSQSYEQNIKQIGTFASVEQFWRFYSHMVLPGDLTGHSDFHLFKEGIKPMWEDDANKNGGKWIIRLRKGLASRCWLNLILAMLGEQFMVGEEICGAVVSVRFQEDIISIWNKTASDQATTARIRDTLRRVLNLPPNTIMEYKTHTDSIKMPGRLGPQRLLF

Molecule: GYF2 C: GYF2 residues K35–K54, canonical 4EHP-binding region (KYKLADYRYGREEMLALFLK; UniProt Q6Y7W6 35-54, looked up, fragment)
- repression of MS2 reporter expression [1]: still repressed the expression of the R-Luc-6xMS2-A95-MALAT1 reporter as efficiently as wild-type GYF2
- TTP-mediated repression of the ARE reporter, GYF1/2-null cells [2]: No restoration was observed

B1: GYF2: Hs GIGYF2 Q6Y7W6-1, full-length (1–1299) (protein)
chain: MAAETQTLNFGPEWLRALSSGGSITSPPLSPALPKYKLADYRYGREEMLALFLKDNKIPSDLLDKEFLPILQEEPLPPLALVPFTEEEQRNFSMSVNSAAVLRLTGRGGGGTVVGAPRGRSSSRGRGRGRGECGFYQRSFDEVEGVFGRGGGREMHRSQSWEERGDRRFEKPGRKDVGRPNFEEGGPTSVGRKHEFIRSESENWRIFREEQNGEDEDGGWRLAGSRRDGERWRPHSPDGPRSAGWREHMERRRRFEFDFRDRDDERGYRRVRSGSGSIDDDRDSLPEWCLEDAEEEMGTFDSSGAFLSLKKVQKEPIPEEQEMDFRPVDEGEECSDSEGSHNEEAKEPDKTNKKEGEKTDRVGVEASEETPQTSSSSARPGTPSDHQSQEASQFERKDEPKTEQTEKAEEETRMENSLPAKVPSRGDEMVADVQQPLSQIPSDTASPLLILPPPVPNPSPTLRPVETPVVGAPGMGSVSTEPDDEEGLKHLEQQAEKMVAYLQDSALDDERLASKLQEHRAKGVSIPLMHEAMQKWYYKDPQGEIQGPFNNQEMAEWFQAGYFTMSLLVKRACDESFQPLGDIMKMWGRVPFSPGPAPPPHMGELDQERLTRQQELTALYQMQHLQYQQFLIQQQYAQVLAQQQKAALSSQQQQQLALLLQQFQTLKMRISDQNIIPSVTRSVSVPDTGSIWELQPTASQPTVWEGGSVWDLPLDTTTPGPALEQLQQLEKAKAAKLEQERREAEMRAKREEEERKRQEELRRQQEEILRRQQEEERKRREEEELARRKQEEALRRQREQEIALRRQREEEERQQQEEALRRLEERRREEEERRKQEELLRKQEEEAAKWAREEEEAQRRLEENRLRMEEEAARLRHEEEERKRKELEVQRQKELMRQRQQQQEALRRLQQQQQQQQLAQMKLPSSSTWGQQSNTTACQSQATLSLAEIQKLEEERERQLREEQRRQQRELMKALQQQQQQQQQKLSGWGNVSKPSGTTKSLLEIQQEEARQMQKQQQQQQQHQQPNRARNNTHSNLHTSIGNSVWGSINTGPPNQWASDLVSSIWSNADTKNSNMGFWDDAVKEVGPRNSTNKNKNNASLSKSVGVSNRQNKKVEEEEKLLKLFQGVNKAQDGFTQWCEQMLHALNTANNLDVPTFVSFLKEVESPYEVHDYIRAYLGDTSEAKEFAKQFLERRAKQKANQQRQQQQLPQQQQQQPPQQPPQQPQQQDSVWGMNHSTLHSVFQTNQSNNQQSNFEAVQSGKKKKKQKMVRADPSLLGFSVNASSERLNMGEIETLDDY
- competitive advantage over 4E-BP1 for binding to 4EHP [3]: the auxiliary sequences afford GYF2 a competitive advantage over 4E-BP1 for binding to 4EHP
- repression of tethered reporter by 4EHP in GYF1/2-null cells [4]: restored by transient expression of wild-type GFP-tagged GYF2
- repression of MS2 reporter expression [1]: repressed mRNA reporter expression in tethering assays
- effect on reporter lacking the MS2-binding sites [5]: did not repress a reporter lacking the MS2-binding sites

B2: GYF2 C+L+NC+A: GYF2 residues K35–T105, complete 4EHP-binding region (peptide)
chain: KYKLADYRYGREEMLALFLKDNKIPSDLLDKEFLPILQEEPLPPLALVPFTEEEQRNFSMSVNSAAVLRLT
modifications: left off: MBP, N-terminal, state not stated | GB1, C-terminal, kept
- effect on 4EHP's affinity for the m7GpppG cap analog [6]: did not increase the affinity of 4EHP for an m^7GpppG cap analog
- 4E-BP1 displaced from 4EHP RE-LL [7]: 40%
